Bioassay records deposited in PubChem BioAssay by Johns Hopkins Ion Channel Center.
Compounds with a hit are over-represented: about 3.5% of the library has one in this group of screens.
MrgX1 antag = blocks BAM8-22 activation of human MrgX1 receptor; 1.3% of 310,000 active; B-score at 10 µM; MRGX1-HEK293 calcium flux, Fluo-4, BAM8-22 antagonism; stronger effect = lower value;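 active means calcium-response B-score plate-corrected more than 3 library SD below zero, starting fluorescence within 5 deviations, no agonist response on first addition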;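 further: peak minus trough fluorescence over baseline after final BAM8-22 challenge near maximal dose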
Target sequence (Q96LB2 whole entry, looked up): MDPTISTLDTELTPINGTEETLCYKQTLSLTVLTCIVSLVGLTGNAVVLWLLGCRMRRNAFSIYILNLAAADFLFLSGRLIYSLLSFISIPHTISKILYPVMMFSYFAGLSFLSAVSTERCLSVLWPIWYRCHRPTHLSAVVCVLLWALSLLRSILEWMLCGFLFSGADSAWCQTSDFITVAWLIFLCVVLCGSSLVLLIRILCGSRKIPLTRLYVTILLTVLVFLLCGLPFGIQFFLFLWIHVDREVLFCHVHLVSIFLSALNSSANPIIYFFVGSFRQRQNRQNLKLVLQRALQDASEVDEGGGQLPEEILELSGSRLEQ
RGS4 pot = RGS4 potentiation or activation. 0.92% of 310,000 active. B-score at 10 µM. AID 463111. HEK293 M3R/inducible RGS4, carbachol calcium flux Fluo4; stronger effect = lower value;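 active means B-score of the integrated calcium signal more than 4 SD below the library mean, with starting fluorescence not abnormally high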;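 further: negative B-score means reduced calcium response which marks RGS4 activation or potentiation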
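test system = HEK293 cells with stable M3R and inducible RGS4 | schedule = recording 10 s baseline at 1 Hz, 100 s post-agonist | technique = Fluo4-AM (2 µM) calcium-flux fluorescence, kinetic read | measure = Agonist-evoked peak-minus-minimum fluorescence over baseline, integrated ratio, B score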
MrgX1 allo act = human MrgX1 positive allosteric modulation, primary screen; Q96LB2; MrgX1-HEK293, Fluo-4 calcium flux, FDSS; stronger effect = higher value; B-score at 10 µM; 0.63% of 310,000 active; AID 588675;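 active means plate-corrected calcium response at least 3 library SD above typical, normal starting fluorescence, not activating the receptor alone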;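 further: compound read alongside a low EC10 to EC30 dose of BAM8-22 agonist; peak minus trough fluorescence over baseline measured at the second addition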
MrgX1 agonist = activates human MrgX1 receptor signaling | B-score at 10 µM | 0.44% of 310,000 active | AID 588627 | MrgX1-HEK293 cells, Fluo-4 calcium fluorescence, agonist mode; stronger effect = higher value;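 active means calcium response B-score plate-corrected fluorescence ratio at least 3 library SD, with starting fluorescence B-score inside 5 SD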
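System: HEK293 cells stably expressing human MrgX1 receptor; Dosing: test compound in the initial addition of three; Schedule: overnight plating, then 30 min 37 °C plus 30 min room-temperature dye loading; Detection: kinetic calcium dye fluorescence, Fluo-4 NW; Controls: per-plate positive and negative controls for Z′ factor.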
RGS4 inh = human RGS4 inhibition. AID 463165. B-score at 10 µM. P49798. HEK293 M3R/RGS4 inducible, Fluo-4 calcium flux; stronger effect = higher value; triggered by carbachol at its EC20. 0.45% of 310,000 active;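 active means B-score, a plate-corrected calcium signal, over three deviations above library mean, with baseline fluorescence within five deviations of library mean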;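 further: RGS4 expression induced by doxycycline in cells with stable M3 receptor; B-score is computed from the integrated fluorescence ratio over baseline after carbachol; higher B-score means a larger calcium signal and so more RGS4 inhibition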
Target sequence (P49798 whole entry, looked up): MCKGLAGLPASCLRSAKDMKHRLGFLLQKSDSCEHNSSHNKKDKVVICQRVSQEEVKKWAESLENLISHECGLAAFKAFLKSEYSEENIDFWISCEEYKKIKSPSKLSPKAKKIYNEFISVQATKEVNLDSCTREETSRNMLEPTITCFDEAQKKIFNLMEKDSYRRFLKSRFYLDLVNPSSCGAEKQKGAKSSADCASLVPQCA
MrgX1 PAM conf = human MrgX1 positive allosteric modulation, re-confirmation. shares compounds with MrgX1 allo act. MrgX1-HEK293, Fluo-4 calcium fluorescence, FDSS. activation (ratio percentage), % at 10 µM. 13% of 1,200 active;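 active means ratio at least 3 SD above the weak peptide control, stable starting fluorescence, no direct agonism earlier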;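 further: compound followed by low BAM8-22 agonist challenge near EC20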
HEK293 Ca flux = counter-screen for MrgX1 antagonists: effect in parental HEK293 cells. shares compounds with MrgX1 antag. Fluo-4 calcium fluorescence, FDSS. fluorescence ratio F(max-min)/F0 at 10 µM. 2% of 4,000 active;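 active means duplicate-averaged calcium fluorescence ratio at least three times the standard deviation of buffer wells, a nonspecific response in parental cells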
HEK293 Ca counter = counter-screen for MrgX1 allosteric activators: effect in parental HEK293 cells | fluorescence ratio F(max-min)/F0 at 10 µM | shares compounds with MrgX1 antag | 0.4% of 4,000 active | parental HEK293 calcium flux, Fluo-4 fluorescence ratio; stronger effect = higher value;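 active means calcium fluorescence ratio, averaged over duplicates, at least 3 SD of the buffer-well ratio, meaning a nonspecific response in receptor-free cells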;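 further: untransfected parental HEK293 lacking MrgX1 used as counterscreen for MrgX1 allosteric activators; fluorescence change taken during the second addition on a kinetic imager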
HEK293 Ca cntr2 = activity in parental HEK293 cells lacking MrgX1 receptor | 8.7% of 4,000 active | fluorescence ratio F(max-min)/F0 at 10 µM | Fluo-4 calcium fluorescence (FDSS); stronger effect = higher value | shares compounds with MrgX1 antag;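 active means calcium fluorescence ratio at least three times the spread of buffer wells, meaning a non-specific response in parental cells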
* hit, by the source's call.

CC(=O)c1ccc(C(=O)N2CCCC(N3CCN(c4ccc(F)cc4)CC3)C2)s1 (stereo unspecified) was read as MrgX1 antag inactive, RGS4 pot inactive, MrgX1 allo act inactive, MrgX1 agonist inactive and RGS4 inh inactive.
N#Cc1ccc(-c2ccco2)nc1SCC(=O)c1ccc(Cl)cc1 was read as MrgX1 antag inactive, RGS4 pot inactive, MrgX1 allo act 8.42*, MrgX1 agonist inactive, RGS4 inh inactive, MrgX1 PAM conf inactive, HEK293 Ca flux 0.482*, HEK293 Ca counter inactive and HEK293 Ca cntr2 inactive.
Screening O=C(COC(=O)CC1CC2CCC1C2)Nc1cccc(S(=O)(=O)NC2=NCCCCC2)c1 (stereo unspecified) returned MrgX1 antag inactive, RGS4 pot inactive, MrgX1 allo act inactive, MrgX1 agonist inactive and RGS4 inh inactive.
`O=C1NC(c2ccccc2)=C(c2ccc3ccccc3n2)C(c2ccccc2)N1` (stereo unspecified) gave MrgX1 antag inactive, RGS4 pot inactive, MrgX1 allo act inactive, MrgX1 agonist inactive and RGS4 inh inactive.
CCCc1ccc(OCC(=O)Nc2cc(S(=O)(=O)CC)ccc2O)cc1 was read as MrgX1 antag inactive, RGS4 pot inactive, MrgX1 allo act 24.2*, MrgX1 agonist inactive, RGS4 inh inactive, MrgX1 PAM conf inactive, HEK293 Ca flux inactive, HEK293 Ca counter inactive and HEK293 Ca cntr2 inactive.
Cc1c(Cl)cccc1NC(=O)CC1NCCNC1=O (stereo unspecified) was read as MrgX1 antag inactive, RGS4 pot inactive, MrgX1 allo act 13.5*, MrgX1 agonist inactive, RGS4 inh inactive, MrgX1 PAM conf inactive, HEK293 Ca flux inactive, HEK293 Ca counter inactive and HEK293 Ca cntr2 inactive.
For Brc1cccc(C2Nc3cccc4cccc(c34)N2)c1 the results were MrgX1 antag inactive, RGS4 pot inactive, MrgX1 allo act inactive, MrgX1 agonist inactive and RGS4 inh inactive.
For Cc1sc(NC(=O)c2ccccc2F)c(CN2CCCCC2)c1C the results were MrgX1 antag inactive, RGS4 pot inactive, MrgX1 allo act 9.35*, MrgX1 agonist inactive, RGS4 inh inactive, MrgX1 PAM conf inactive, HEK293 Ca flux inactive, HEK293 Ca counter inactive and HEK293 Ca cntr2 inactive.
CC(=O)N1c2ccc(S(=O)(=O)NCC3CCC(C(=O)Nc4cc(C)ccn4)CC3)cc2CC1C (stereo unspecified) was read as MrgX1 antag inactive, RGS4 pot inactive, MrgX1 allo act inactive, MrgX1 agonist inactive and RGS4 inh inactive.
Screening CC(Oc1ccc(Cl)cc1Cl)C(=O)Nc1ccc(S(=O)(=O)Nc2cnc3ccccc3n2)cc1 (stereo unspecified) returned MrgX1 antag inactive, RGS4 pot inactive, MrgX1 allo act inactive, MrgX1 agonist inactive and RGS4 inh inactive.
CC(C)(CC(=O)O)CC(=O)Nc1cc(C(F)(F)F)cc(C(F)(F)F)c1 was read as MrgX1 antag inactive, RGS4 pot inactive, MrgX1 allo act inactive, MrgX1 agonist inactive and RGS4 inh inactive.
Cc1ccc(NC2=NC(c3ccccc3)n3c(nc(C)cc3=O)N2)c(C)c1 (stereo unspecified) was read as MrgX1 antag inactive, RGS4 pot inactive, MrgX1 allo act 122*, MrgX1 agonist inactive, RGS4 inh inactive, MrgX1 PAM conf inactive, HEK293 Ca flux inactive, HEK293 Ca counter inactive and HEK293 Ca cntr2 inactive.
`O=C(CN1C(=O)C2C3CC(C(Br)C3Br)C2C1=O)N1CCN(Cc2ccccc2)CC1` (stereo unspecified) gave MrgX1 antag inactive, RGS4 pot inactive, MrgX1 allo act 7.75*, MrgX1 agonist inactive, RGS4 inh inactive, MrgX1 PAM conf inactive, HEK293 Ca flux inactive, HEK293 Ca counter inactive and HEK293 Ca cntr2 inactive.
Screening O=C(N/C(=C/c1ccc(Br)cc1)C(=O)N1CCCC1=O)c1ccco1 returned MrgX1 antag inactive, RGS4 pot inactive, MrgX1 allo act inactive, MrgX1 agonist inactive and RGS4 inh inactive.
